Only some compounds are listed: those with a hit (about 2.4% of all), similar ones and a draw of the others.
CTSL1 counter = Fasciola hepatica cathepsin L1 inhibitors, primary screen, counter-screen for PFM18AAP inhibitor project, biochemical, QFRET, fluorogenic peptide substrate; hit rate 0.49% among 300,000; AID 1906, 2009; recombinant F. hepatica cathepsin L1, Z-Leu-Arg-MCA fluorescence; inhibition, % at 5.96 µM;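 active = inhibition above the mean of all tested compounds plus 3 SD, set per screening campaign, cut at about 17% in these data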;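 note: 0% = plate median of test compound wells and 100% = 1 µM Z-Phe-Ala-diazomethylketone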
pCIP destab = p/CIP-EGFP fusion destabilizers, primary screen, fluorescence, F442A cells. Q05BA5. 16 h. decrease of EGFP signal, % at 10 µM. hit rate 0.01% among 290,000. AID 1984, 2009;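 active = EGFP signal decrease of at least 30% at 10 µM or well 3 SD below plate mean, unless failing retest; inactive = the rest, including hits failing retest or dose response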
T cruzi repl = inhibitors of intracellular T. cruzi growth, primary screen, luminescence, NIH3T3 host cells | T. cruzi beta-gal in NIH3T3, 90 h | inhibition, % (test concentration not listed) | hit rate 1.4% among 300,000 | AID 1885, 2009;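 active = mean inhibition across valid replicates above about 55%, limit read from the data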;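 note: signal also drops with host cell toxicity which is not excluded here; 0% = plate median of DMSO wells and 100% = zero luminescence signal; higher percent means less beta-gal luminescence so fewer parasites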
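Material: NIH/3T3 host cells with β-galactosidase reporter T. cruzi; Input: 5,000 host fibroblasts per well; Medium: DMEM, 2% fetal bovine serum; Compound: 50 nL DMSO compound solution per well; Schedule: 3 h host attachment, then at least 90 h co-culture; Detection: luminescent β-galactosidase signal after 60 min lysis.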
GASC-1 inh = inhibitors of GASC-1 histone demethylase, primary screen, biochemical, fluorescence, DELFIA europium; inhibition, % at 2.35 µM; Lysine-specific demethylase 4C (Homo sapiens), Q9H3R0; GST-JMJD2C(1-420) H3K9me3 demethylation; hit rate 0.069% among 330,000;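 active = more than half of a compound's replicate wells show inhibition beyond 50%, single wells judged on their own value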;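 note: signal counts dimethyl H3K9 product captured on neutravidin plate; 0% = median of DMSO wells and 100% = 0.3 times that DMSO median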
Cardio protect = cardioprotection against H2O2-induced cell death, primary screen, uHTS, H9c2 cells, ATPLite luminescence. H9c2 cardiomyocytes, H2O2 injury protection, 2 h. protection from H2O2 cell death, % at 20 µM. hit rate 0.63% among 360,000;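 active = compounds giving at least 50% protection of heart cells from peroxide-induced death in the single-dose screen, raw or plate-pattern-corrected value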;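 note: 0% = DMSO wells with peroxide and 100% = DMSO wells without peroxide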
PP5 inh = PP5 phosphatase inhibitors, primary screen, biochemical, fluorescence | Serine/threonine-protein phosphatase 5 (Homo sapiens), P53041 | purified PP5c, OMFP substrate fluorescence | inhibition, % at 6.7 µM | hit rate 0.18% among 320,000;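 active = inhibition above the campaign's mean inhibition across all tested compounds plus 3 SD, cut at about 9.5% in these data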;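 note: 0% = DMSO only and 100% = 100 µM cantharidin control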
Target sequence (P53041 whole entry, looked up): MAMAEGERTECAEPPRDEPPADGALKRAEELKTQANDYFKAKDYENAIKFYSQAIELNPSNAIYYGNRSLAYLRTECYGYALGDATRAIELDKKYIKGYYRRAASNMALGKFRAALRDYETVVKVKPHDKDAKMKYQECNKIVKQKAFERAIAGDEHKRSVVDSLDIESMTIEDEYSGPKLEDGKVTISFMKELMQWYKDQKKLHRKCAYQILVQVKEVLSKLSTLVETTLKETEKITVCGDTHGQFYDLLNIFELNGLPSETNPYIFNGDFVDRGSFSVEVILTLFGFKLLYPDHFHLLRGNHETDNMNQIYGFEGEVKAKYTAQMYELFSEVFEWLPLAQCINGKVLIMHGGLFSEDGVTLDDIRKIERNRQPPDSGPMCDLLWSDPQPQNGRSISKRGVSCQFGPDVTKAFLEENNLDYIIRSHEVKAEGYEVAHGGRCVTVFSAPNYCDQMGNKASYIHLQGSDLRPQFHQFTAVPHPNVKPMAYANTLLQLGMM
* = called active by the depositor; · = no result shown.

SMILES | CTSL1 counter | pCIP destab | T cruzi repl | GASC-1 inh | Cardio protect | PP5 inh
O=[N+]([O-])c1ccc(Nc2nc(N/N=C/c3cccc(F)c3)nc(N3CCCC3)n2)cc1 | -1 | 5 | 33 | -11 | 84* | 1
COC(=O)C1=C(C)C(c2ccc(OC)cc2OC)NC(=O)N1 (configuration not stated) | -2 | -12 | -1 | 3 | 31 | -1
Cc1ccc(NC(=O)c2cc(N3C(=O)C=CC3=O)ccc2N2CCOCC2)cc1Cl | -1 | 2 | 55* | -4 | -13 | 3
COc1ccc(C(=O)/C=C/C(=O)N(CC(=O)NC2CCCCC2)Cc2ccccc2)c(O)c1 | · | 0 | 60* | -3 | -32 | ·
COc1ccc(-c2nn(-c3ccccc3)cc2C(=O)Nc2nccs2)cc1 | 1 | 3 | 19 | 6 | 59* | 2
CC(C)C(OC(=O)C1=Cc2ccccc2OC1)C(=O)NCC1CCCO1 (configuration not stated) | · | · | · | · | 0 | ·
Cc1cc(N2C(=O)C(=O)/C(=C(/O)c3ccc(F)cc3)C2c2cccc(Br)c2)no1 (configuration not stated) | 4 | -4 | -3 | 56* | 13 | -1
Cn1sccc1=O | 1 | · | · | · | 0 | 3
CCOC(=O)c1c(NC(=O)CSc2nnc(-c3ccncc3)n2Cc2ccco2)sc(C(C)=O)c1C | · | · | · | · | 17 | ·
CC(C)N(C(=O)COC(=O)c1cccc(S(=O)(=O)N2CC3(C)CC2CC(C)(C)C3)c1)C(C)C (configuration not stated) | · | · | · | · | -13 | ·
O=C(COC(=O)CNC(=O)c1ccccc1)NC(=O)NC1CCCCC1 | · | · | · | 0 | 8 | ·
O=C(NCCCN1CCCC1)C1CCN(C(=O)c2cc3sccc3n2Cc2ccc(F)cc2)CC1 | 2 | 1 | 55* | -18 | 7 | -2
Cn1c(-c2ccc(Cl)cc2)cnc1N | -2 | 8 | -5 | -3 | 69* | 6
O=C(CC1SC(N2CCCC2)=NC1=O)Nc1ccc(C(=O)NCCOc2ccccc2F)cc1 (configuration not stated) | · | · | · | · | 2 | ·
Cn1c(=O)c2c(nc(NCc3cccnc3)n2Cc2cccc(C(F)(F)F)c2)n(C)c1=O | 0 | 0 | 40 | 1 | 73* | 3
CC(C)c1ccc(NC(=O)COc2ccccn2)cc1 | -4 | -4 | 56* | 9 | 0 | -2
CS(=O)(=O)NCc1ccccc1Br | · | · | · | 2 | · | 0
CC(CCc1ccccc1)NC(=O)c1ccc(NC(=O)c2cccc(Br)c2)cc1 (configuration not stated) | 1 | 0 | 70* | 3 | 0 | 5
CN(C)C1=C(Cl)C(=O)N(c2ccc(Cl)c(Cl)c2)C1=O | 38* | -2 | -13 | 11 | 2 | -1
COc1cccc(Nc2nc(-c3sc(N)nc3C)cs2)c1 | 0 | -14 | -20 | 1 | 63* | 0
Cc1cc(C)n2nc(C(=O)N/N=C/c3ccccc3Cl)nc2n1 | -3 | -19 | 5 | 3 | 19 | -3
COc1ccc(O)c(/C=C(\C#N)C(=O)Nc2ccccn2)c1 | · | -4 | -9 | 9 | 1 | ·
COCCNc1nc(Nc2ccc(F)cc2)c2sccc2n1 | · | · | · | · | -5 | ·
Cc1ccccc1N=C1N=C(N)c2ccccc21 | -3 | -6 | -14 | 60* | 3 | 2
CN1CCN(C(=O)C2CCC(=O)N(CCc3cccc(F)c3)C2)CC1 (configuration not stated) | -11 | -2 | -7 | 9 | 4 | 5
SMILES | CTSL1 counter | pCIP destab | T cruzi repl | GASC-1 inh | Cardio protect | PP5 inh
CCn1c(=O)c(CCC(=O)NCC2CCCO2)c(C)c2c(C)nn(-c3ccccc3)c21 (configuration not stated) | 2 | -10 | -1 | 16 | 4 | 1
O=C(NCc1ccc2c(c1)OCO2)c1ccc(COc2cccc(Cl)c2)o1 | 22* | -6 | -5 | 2 | -11 | 4
O=C(COC(=O)c1ccc(=O)n(Cc2ccccc2)n1)Nc1ccc2c(c1)OCCO2 | 19* | -12 | -20 | 9 | 3 | 2
O=C(N/N=C/c1cc([N+](=O)[O-])ccc1O)c1cccc(NC(=O)c2cccc(Cl)c2)c1 | 8 | -25 | 19 | -34 | 56* | 1
Fc1ccc(N2CCN(c3ncnc4c3nnn4Cc3ccccc3Cl)CC2)cc1 | -1 | · | 63* | -2 | -7 | -1
CC(Nc1nc(-c2cccnc2)nc2ccccc12)c1ccc(F)cc1 (configuration not stated) | 7 | -10 | 56* | -11 | 2 | 4
CC1CCN(CC(=O)N(C)c2c(N)n(Cc3ccccc3)c(=O)[nH]c2=O)CC1 | · | · | · | · | -3 | ·
COc1ccc(NC(=O)C2(C)CCN2C(=O)Cc2ccc(Cl)cc2Cl)cc1OC (configuration not stated) | · | · | · | · | -3 | ·
C=CCNC(=S)N/N=C/c1ccc(-c2ccc(Cl)cc2Cl)o1 | -1 | · | 60* | 1 | -3 | -1
CC(C)N1CCN(Cc2ccc(Sc3nncn3C)o2)CC1CCO (configuration not stated) | 4 | -4 | -11 | -2 | 0 | -3
Cc1ccc(OCC(O)Cn2c(=N)n(CCN3CCCCC3)c3ccccc32)cc1 (configuration not stated) | 1 | -1 | 73* | 7 | -16 | 1
Cc1ccc(CNC(=O)C(CC(C)C)OC(=O)c2ccco2)cc1 (configuration not stated) | -42 | -15 | -8 | -8 | 2 | 3
COc1ccc2[nH]c3c(c2c1)CCNC3c1ccc([N+](=O)[O-])o1 (configuration not stated) | 2 | -28 | 14 | 1 | 60* | 2
Cc1cc(C)nc(SCC(=O)Nc2nc(-c3ccccc3)c(-c3ccccc3)o2)n1 | -1 | 8 | 15 | 4 | 16 | 0
O=C(NCC1CCCO1)c1ccc(N2C(=O)C3CCCCC3C2=O)cc1 (configuration not stated) | -1 | 2 | -8 | -8 | 1 | -1
O=C(CCc1nc(-c2ccccc2)no1)NC1CCCCCC1 | · | · | · | · | -10 | -2
COc1cc(-c2nc(C(=O)NC3CCN(Cc4ccccc4)CC3)cc3c2[nH]c2ccccc23)cc(OC)c1OC | 2 | -18 | 77* | · | 10 | 7
CCCN(CC(=O)Nc1ccccc1C)C(=O)c1ccc(N2CCCCCC2)c([N+](=O)[O-])c1 | 0 | 1 | 35 | 6 | -6 | 1
CN(C)S(=O)(=O)c1cccc(N=C2NN=C(c3ccccc3)CS2)c1 | 2 | -2 | · | 1 | · | 1
CC(C)NC(=O)NC(=O)COC(=O)c1ccc([N+](=O)[O-])cc1Cl | 1 | 6 | -6 | -2 | 0 | -1
CCN(CC)CCn1c(=N)n(CC(O)COc2ccccc2)c2ccccc21 (configuration not stated) | -3 | -4 | -6 | 15 | 2 | 3
COc1ccc(-c2csc(NC(=O)CCCc3nc4ccccc4c(=O)[nH]3)n2)cc1OC | -3 | · | -4 | 5 | 91* | 0
CSc1ccc(CN(C)CC(=O)NC(=O)NCCC2=CCCCC2)cc1 | · | · | · | 3 | -9 | 4
